The structures appear in SMILES notation.
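Also: active if original authors judged signal statistically different from baseline.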

One assay concerns the target T1, OR5K1 (Homo sapiens) (UniProt Q8NHB7).
T1 sequence (whole entry): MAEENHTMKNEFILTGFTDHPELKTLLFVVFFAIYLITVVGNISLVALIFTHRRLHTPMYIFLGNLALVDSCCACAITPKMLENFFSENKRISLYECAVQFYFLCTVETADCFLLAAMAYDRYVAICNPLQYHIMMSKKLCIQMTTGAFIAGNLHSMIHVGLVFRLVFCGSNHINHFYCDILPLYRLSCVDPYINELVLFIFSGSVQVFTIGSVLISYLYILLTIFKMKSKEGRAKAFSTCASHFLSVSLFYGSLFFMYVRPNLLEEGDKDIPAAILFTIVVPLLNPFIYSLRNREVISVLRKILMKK
Particulars: stereoisomer not certain. An outline of the steps:
(§1)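 Each receptor–molecule pair is labelled responsive or non-responsive (inactive) according to whether the original authors judged the measured signal statistically different from baseline. The data were taken from the main text and supplementary material of published papers and checked for typos and inconsistencies. Assay methods differed by source, with transient luciferase assays in mammalian cell lines being common.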
Turning to `CC(=O)c1cnccn1`, the “odorant receptor agonist call” value was “active”. Turning to `CCCCC(CC)CCC(=O)O` (configuration not stated), the “odorant receptor agonist call” value is “inactive”.

For the molecule `CC1CCc2nccnc21` (configuration not stated), the “odorant receptor agonist call” value was “active”. On the same count and under the same terms, with `Cc1ccc(O)cc1` the entry was “inactive”. Still for that read-out and setting: next, `CCc1nccnc1CC`: “active”; `CC(=O)c1nccnc1C`: “active”.

`O=c1ccc2ccccc2o1`: the “odorant receptor agonist call” value was “inactive”. Same read-out and setting: with `CCc1nccnc1OC` the entry was “active”; with `COc1nccnc1CC(C)C`, “active”.

With `CCC=O`, the “odorant receptor agonist call” value was “inactive”.

For the molecule `Cc1c[nH]c2ccccc12`, the “odorant receptor agonist call” value is “inactive”. As to `CC=CC(=O)C(C)CC` (configuration not stated), the “odorant receptor agonist call” value is “inactive”.

Consider `Cc1cnc(C)cn1`, for which the “odorant receptor agonist call” value was “active”. Still for that read-out and setting: next, `C=CC(=C)CCC=C(C)C`: “inactive”; `CCCCCCCCCC(=O)[O-].[H+]`: “inactive”; `CCc1ncc(C)nc1CC`: “active”.

For the molecule `CCC(C)c1nccnc1OC` (configuration not stated), the “odorant receptor agonist call” value is “active”.

For the molecule `CCOC(=O)CCSC`, the “odorant receptor agonist call” value was “inactive”. Still for that read-out and setting: with `CCCCC=CC=CC=O` the entry was “inactive”; with `CC(C)CCCCCCCCCCC=O`, “inactive”; with `CCOC(=O)CC(C)C`, “inactive”. On to `CC(=O)OCCc1ccccc1`, for which the “odorant receptor agonist call” value was “inactive”. `CCCCCCC1CCC(=O)O1` (configuration not stated): the “odorant receptor agonist call” value was “inactive”. The same measure, in the same setting: with `CCCCCCCC(=O)OCC` the entry was “inactive”. The same measure, in the same setting: next, `CCc1nccnc1C(C)=O`: “active”; `CCOC(=O)CCC(C)C`: “inactive”. On to `CC(C)c1ccc(C=O)cc1`, for which the “odorant receptor agonist call” value is “inactive”. On the same count and under the same terms, with `CC(=O)O` the entry was “inactive”; with `Cc1cncc(C)n1`, “active”. The same measure, in the same setting: with `CSSc1ccoc1C` the entry was “inactive”; with `Cc1cnccn1`, “active”. As for `C=Cc1cnccn1`, the “odorant receptor agonist call” value is “active”. As for `Cc1nccnc1C`, the “odorant receptor agonist call” value was “active”. Still for that read-out and setting: next, `CC(C)CC=O`: “inactive”. For the molecule `COc1cnccn1`, the “odorant receptor agonist call” value is “active”. On the same count and under the same terms, with `CCCCCC=CCCC=O` the entry was “inactive”; with `Cc1occc1S`, “inactive”. Take `CCc1nccnc1C`: the “odorant receptor agonist call” value was “active”.

For the molecule `COc1ccc(C)cc1O`, the “odorant receptor agonist call” value is “inactive”. Same read-out and setting: next, `COc1nccnc1C(C)C`: “active”.

The target in another assay is T2, OR5K2 (Homo sapiens) (UniProt Q8NHB8).
T2 sequence (whole entry): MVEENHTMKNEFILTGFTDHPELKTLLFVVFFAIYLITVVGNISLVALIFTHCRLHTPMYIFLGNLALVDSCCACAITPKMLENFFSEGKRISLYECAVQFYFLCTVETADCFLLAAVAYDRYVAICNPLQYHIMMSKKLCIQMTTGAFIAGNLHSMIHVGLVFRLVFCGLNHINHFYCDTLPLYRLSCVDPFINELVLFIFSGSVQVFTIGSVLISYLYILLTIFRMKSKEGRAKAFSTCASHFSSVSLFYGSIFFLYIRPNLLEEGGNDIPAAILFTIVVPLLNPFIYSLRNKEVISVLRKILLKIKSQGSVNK
Particulars: stereoisomer not certain. An outline of the steps: as §1
`CC(=O)c1cnccn1`: the “odorant receptor agonist call” value was “inactive”.

Regarding `CC1CCc2nccnc21` (configuration not stated), the “odorant receptor agonist call” value was “inactive”. The same measure, in the same setting: with `CCc1nccnc1CC` the entry was “inactive”; with `CC(=O)c1nccnc1C`, “inactive”. For `CCc1nccnc1OC`, the “odorant receptor agonist call” value is “inactive”. On the same count and under the same terms, next, `COc1nccnc1CC(C)C`: “inactive”; `Cc1cnc(C)cn1`: “inactive”. `CCc1ncc(C)nc1CC`: the “odorant receptor agonist call” value is “inactive”. In the case of `CCC(C)c1nccnc1OC` (configuration not stated), the “odorant receptor agonist call” value is “inactive”. `CCc1nccnc1C(C)=O`: the “odorant receptor agonist call” value is “inactive”.

As to `Cc1cncc(C)n1`, the “odorant receptor agonist call” value is “inactive”.

Take `Cc1cnccn1`: the “odorant receptor agonist call” value was “inactive”. Same read-out and setting: with `C=Cc1cnccn1` the entry was “inactive”; with `Cc1nccnc1C`, “inactive”; with `COc1cnccn1`, “inactive”. On to `CCc1nccnc1C`, for which the “odorant receptor agonist call” value was “inactive”. Consider `COc1nccnc1C(C)C`, for which the “odorant receptor agonist call” value is “inactive”.
